Experimental data from ChEMBL document CHEMBL1821687, “Discovery, synthesis, and biological evaluation of novel SMN protein modulators” (J Med Chem, 2011).

Key:
Plasma [1] = experiment: Free plasma concentration in Swiss albino mouse at 30 mg/kg, po after 2 hrs; type: ADME, organism-based; parameters: dose 30 mg/kg, route oral; conditions: in vivo
[2] = Plasma concentration in Swiss albino mouse at 30 mg/kg, po after 1 hr; type: ADME, organism-based; parameters: dose 30 mg/kg, route oral
In short: (§1)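 Male Swiss Albino mice received a single 30 mg/kg oral gavage dose. Compound levels were measured in plasma and brain over time, and PK parameters were derived from the concentration–time data.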

Brain [3] = experiment: Half-life in brain of Swiss albino mouse at 30 mg/kg, po; type: ADME, organism-based; parameters: dose 30 mg/kg, route oral; conditions: in vivo; in short: as §1
Plasma [4] = experiment: Free plasma concentration in Swiss albino mouse at 30 mg/kg, po after 24 hrs; type: ADME, organism-based; parameters: dose 30 mg/kg, route oral; conditions: in vivo
[5] = Plasma concentration in Swiss albino mouse at 30 mg/kg, po after 4 hrs; type: ADME, organism-based; parameters: dose 30 mg/kg, route oral; in short: as §1
Plasma [6] = experiment: Cmax in plasma of Swiss albino mouse at 30 mg/kg, po; type: ADME, organism-based; parameters: dose 30 mg/kg, route oral; conditions: in vivo; in short: as §1
Brain [7] = experiment: Drug level in Swiss albino mouse brain at 30 mg/kg, po after 0.5 hr; type: ADME, organism-based; parameters: dose 30 mg/kg, route oral; conditions: in vivo; in short: as §1
[8] = Plasma concentration in Swiss albino mouse at 30 mg/kg, po after 0.5 hrs; type: ADME, organism-based; parameters: dose 30 mg/kg, route oral; in short: as §1
Brain [9] = experiment: Drug level in Swiss albino mouse brain at 30 mg/kg, po after 0.083 hr; type: ADME, organism-based; parameters: dose 30 mg/kg, route oral; conditions: in vivo
[10] = Plasma concentration in Swiss albino mouse at 30 mg/kg, po after 8 hrs; type: ADME, organism-based; parameters: dose 30 mg/kg, route oral; in short: as §1
Plasma [11] = experiment: Free plasma concentration in Swiss albino mouse at 30 mg/kg, po after 0.083 hr; type: ADME, organism-based; parameters: dose 30 mg/kg, route oral; conditions: in vivo
Plasma [12] = experiment: Free plasma concentration in Swiss albino mouse at 30 mg/kg, po after 8 hrs; type: ADME, organism-based; parameters: dose 30 mg/kg, route oral; conditions: in vivo
[13] = Plasma concentration in Swiss albino mouse at 30 mg/kg, po after 0.25 hrs; type: ADME, organism-based; parameters: dose 30 mg/kg, route oral; in short: as §1
[14] = target: Survival motor neuron protein (Homo sapiens) (UniProt Q16637); experiment: Activation of SMN expressed in HEK293 cells assessed as rate of induction by SMN2-promotor driven luciferase reporter gene assay relative to basal level; type: cell-based; parameters: concentration or dose not given beside the values
In short: (§2)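 HEK-293 cells stably carrying the SMN2 reporter construct, kept in DMEM with 10% FCS, glutamax, pyruvate, pen/strep and 200 µg/mL hygromycin, and assayed without hygromycin. 2,000 cells/well were plated and adhered overnight at 37 °C, 5% CO2. Compounds were added as a 7-point titration, 50 µM to 25 nM final, in 0.46% DMSO, for 30–36 h. OneGlo luminescence was normalized to 4.5 mM sodium butyrate (100%) and DMSO (0%).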

Brain [15] = experiment: Drug level in Swiss albino mouse brain at 30 mg/kg, po after 2 hrs; type: ADME, organism-based; parameters: dose 30 mg/kg, route oral; conditions: in vivo; in short: as §1
[16] = Plasma protein binding in Swiss albino mouse at 30 mg/kg, po; type: ADME, organism-based; parameters: dose 30 mg/kg, route oral; conditions: read-out: PPB (converted)
Caco-2 [17] = experiment: Apparent permeability from apical side to basolateral side of human Caco2 cells at 10 uM; type: ADME, cell-based; conditions: caco-2, 10 µM
[18] = Plasma concentration in Swiss albino mouse at 30 mg/kg, po after 0.083 hrs; type: ADME, organism-based; parameters: dose 30 mg/kg, route oral
Plasma [19] = experiment: AUClast in plasma of Swiss albino mouse at 30 mg/kg, po; type: ADME, organism-based; parameters: time 0 - last, dose 30 mg/kg, route oral; conditions: in vivo; in short: as §1
Brain [20] = experiment: Drug level in Swiss albino mouse brain at 30 mg/kg, po after 12 hrs; type: ADME, organism-based; parameters: dose 30 mg/kg, route oral; conditions: in vivo; in short: as §1
Brain [21] = experiment: Drug level in Swiss albino mouse brain at 30 mg/kg, po after 4 hrs; type: ADME, organism-based; parameters: dose 30 mg/kg, route oral; conditions: in vivo; in short: as §1
Plasma [22] = experiment: Free plasma concentration in Swiss albino mouse at 30 mg/kg, po after 0.5 hr; type: ADME, organism-based; parameters: dose 30 mg/kg, route oral; conditions: in vivo
Plasma [23] = experiment: Free plasma concentration in Swiss albino mouse at 30 mg/kg, po after 0.25 hr; type: ADME, organism-based; parameters: dose 30 mg/kg, route oral; conditions: in vivo
[24] = Plasma concentration in Swiss albino mouse at 30 mg/kg, po after 2 hrs; type: ADME, organism-based; parameters: dose 30 mg/kg, route oral; in short: as §1
Brain [25] = experiment: Drug level in Swiss albino mouse brain at 30 mg/kg, po after 1 hr; type: ADME, organism-based; parameters: dose 30 mg/kg, route oral; conditions: in vivo; in short: as §1
[26] = Plasma concentration in Swiss albino mouse at 30 mg/kg, po after 12 hrs; type: ADME, organism-based; parameters: dose 30 mg/kg, route oral; in short: as §1
Brain [27] = experiment: AUClast in brain of Swiss albino mouse at 30 mg/kg, po; type: ADME, organism-based; parameters: time 0 - last, dose 30 mg/kg, route oral; conditions: in vivo; in short: as §1
Plasma [28] = experiment: Half-life in plasma of Swiss albino mouse at 30 mg/kg, po; type: ADME, organism-based; parameters: dose 30 mg/kg, route oral; conditions: in vivo; in short: as §1
[29] = target: T1, Luciferin 4-monooxygenase (Luciola lateralis, UniProt Q01158); experiment: Inhibition of fire fly luciferase; parameters: species or system Aquatica lateralis; conditions: read-out: IC50
T1 sequence (Q01158 whole entry): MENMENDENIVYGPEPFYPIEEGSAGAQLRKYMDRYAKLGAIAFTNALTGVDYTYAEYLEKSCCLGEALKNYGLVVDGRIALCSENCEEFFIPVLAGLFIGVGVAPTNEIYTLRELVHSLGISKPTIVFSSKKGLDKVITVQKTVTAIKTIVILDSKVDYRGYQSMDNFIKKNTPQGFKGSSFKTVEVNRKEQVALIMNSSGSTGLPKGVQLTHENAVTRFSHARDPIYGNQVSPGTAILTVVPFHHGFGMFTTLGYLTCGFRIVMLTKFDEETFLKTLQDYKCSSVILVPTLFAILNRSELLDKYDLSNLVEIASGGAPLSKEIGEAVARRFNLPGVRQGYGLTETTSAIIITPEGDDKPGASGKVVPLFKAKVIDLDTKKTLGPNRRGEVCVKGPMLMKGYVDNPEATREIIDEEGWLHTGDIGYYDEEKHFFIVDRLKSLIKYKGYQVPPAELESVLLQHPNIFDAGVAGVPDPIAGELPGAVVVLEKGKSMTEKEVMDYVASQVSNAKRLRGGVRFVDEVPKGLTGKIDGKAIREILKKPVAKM

Brain [30] = experiment: Drug level in Swiss albino mouse brain at 30 mg/kg, po after 24 hrs; type: ADME, organism-based; parameters: dose 30 mg/kg, route oral; conditions: in vivo; in short: as §1
[31] = target: Survival motor neuron protein (Homo sapiens) (UniProt Q16637); experiment: Activation of SMN expressed in HEK293 cells assessed as concentration required to reach 50% of maximum luciferase signal by SMN2-promotor driven luciferase reporter gene assay; type: cell-based; in short: as §2
[32] = Ratio of AUC in brain to AUC in plasma in Swiss albino mouse at 30 mg/kg, po; type: ADME, organism-based; parameters: dose 30 mg/kg, route oral; conditions: brain and plasma
In short: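 Single oral gavage dose of 30 mg/kg given to male Swiss Albino mice; compound concentrations measured in both plasma and brain, from which brain and plasma exposure parameters were derived; animals observed for behavioural disturbance throughout the study.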

Brain [33] = experiment: AUC (infinity) in brain of Swiss albino mouse at 30 mg/kg, po; type: ADME, organism-based; parameters: time infinity, dose 30 mg/kg, route oral; conditions: in vivo; in short: as §1
Plasma [34] = experiment: Tmax in plasma of Swiss albino mouse at 30 mg/kg, po; type: ADME, organism-based; parameters: dose 30 mg/kg, route oral; conditions: in vivo; in short: as §1
Liver = experiment: Half-life in mouse liver microsome at 1 uM; type: ADME; conditions: microsomes
Brain [35] = experiment: Cmax in brain of Swiss albino mouse at 30 mg/kg, po; type: ADME, organism-based; parameters: dose 30 mg/kg, route oral; conditions: in vivo; in short: as §1
Plasma [36] = experiment: Free plasma concentration in Swiss albino mouse at 30 mg/kg, po after 4 hrs; type: ADME, organism-based; parameters: dose 30 mg/kg, route oral; conditions: in vivo
[37] = Plasma concentration in Swiss albino mouse at 30 mg/kg, po after 24 hrs; type: ADME, organism-based; parameters: dose 30 mg/kg, route oral; in short: as §1
Plasma [38] = experiment: Free plasma concentration in Swiss albino mouse at 30 mg/kg, po after 1 hr; type: ADME, organism-based; parameters: dose 30 mg/kg, route oral; conditions: in vivo
Caco-2 [39] = experiment: Apparent permeability from basolateral side to apical side of human Caco2 cells at 10 uM; type: ADME, cell-based; conditions: caco-2, 10 µM
Plasma [40] = experiment: Free plasma concentration in Swiss albino mouse at 30 mg/kg, po after 12 hrs; type: ADME, organism-based; parameters: dose 30 mg/kg, route oral; conditions: in vivo
[41] = target: Survival motor neuron protein (Homo sapiens) (UniProt Q16637); experiment: Activation of SMN in human fibroblast cells obtained from type 1 SMA patients assessed as protein punctuate bodies per 100 nuclei at 37 to 1000 nM relative to control; type: cell-based
Plasma [42] = experiment: AUC (infinity) in plasma of Swiss albino mouse at 30 mg/kg, po; type: ADME, organism-based; parameters: dose 30 mg/kg, route oral, time infinity; conditions: in vivo; in short: as §1
Brain [43] = experiment: Tmax in brain of Swiss albino mouse at 30 mg/kg, po; type: ADME, organism-based; parameters: dose 30 mg/kg, route oral; conditions: in vivo; in short: as §1
Brain [44] = experiment: Drug level in Swiss albino mouse brain at 30 mg/kg, po after 8 hrs; type: ADME, organism-based; parameters: dose 30 mg/kg, route oral; conditions: in vivo; in short: as §1
Brain [45] = experiment: Drug level in Swiss albino mouse brain at 30 mg/kg, po after 0.25 hr; type: ADME, organism-based; parameters: dose 30 mg/kg, route oral; conditions: in vivo; in short: as §1

Sequence of Survival motor neuron protein (Homo sapiens) (Q16637 whole entry): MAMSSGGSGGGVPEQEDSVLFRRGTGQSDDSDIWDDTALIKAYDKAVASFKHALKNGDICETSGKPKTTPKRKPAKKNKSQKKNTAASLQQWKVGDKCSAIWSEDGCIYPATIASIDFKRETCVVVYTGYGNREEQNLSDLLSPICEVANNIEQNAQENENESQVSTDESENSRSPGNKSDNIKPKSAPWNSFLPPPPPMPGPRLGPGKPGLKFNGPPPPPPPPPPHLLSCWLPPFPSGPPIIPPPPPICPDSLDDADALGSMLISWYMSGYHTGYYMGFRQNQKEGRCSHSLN

## O=C(O)C1CCN(c2ncc(-c3ccc4c(c3)OCCCO4)s2)CC1
Plasma [1]
  Cp(f): 0.85 µM
[2]
  concentration at 1 h: 21 µM
Brain [3]
  t1/2: 13.69 h
Plasma [4]
  Cp(f): 0.22 µM
[5]
  concentration at 4 h: 10.8 µM
Plasma [6]
  Cmax: 44.4 µM
Brain [7]
  Drug uptake: 1.14 µmol/kg
[8]
  concentration at 0.5 h: 41.1 µM
Brain [9]
  Drug uptake: 0.48 µmol/kg
[10]
  concentration at 8 h: 12.6 µM
Plasma [11]
  Cp(f): 2.26 µM
Plasma [12]
  Cp(f): 0.64 µM
[13]
  concentration at 0.25 h: 41.7 µM
[14]
  Activity: 325%
Brain [15]
  Drug uptake: 0.43 µmol/kg
[16]
  fraction unbound: 0.051
Caco-2 [17]
  Papp: 33.8 ×10⁻⁶ cm/s
[18]
  concentration at 0.083 h: 44.4 µM
Plasma [19]
  AUClast: 77768 ng·h/mL
Brain [20]
  Drug uptake: 0.13 µmol/kg
Brain [21]
  Drug uptake: 0.36 µmol/kg
Plasma [22]
  Cp(f): 2.1 µM
Plasma [23]
  Cp(f): 2.13 µM
[24]
  concentration at 2 h: 16.6 µM
Brain [25]
  Drug uptake: 0.59 µmol/kg
[26]
  concentration at 12 h: 4.57 µM
Brain [27]
  AUClast: 2167 ng·h/mL
Plasma [28]
  t1/2: 11.18 h
[29]
  IC50: 5 nM
Brain [30]
  Drug uptake: 0.13 µmol/kg
[31]
  Activity: 0.012 µM
[32]
  Kp: 0.028
Brain [33]
  AUC: 3115 ng·h/mL
Plasma [34]
  Tmax: 4.98 min
Liver
  t1/2: > 60 min
Brain [35]
  Cmax: 1.23 µmol/kg
Plasma [36]
  Cp(f): 0.55 µM
[37]
  concentration at 24 h: 4.36 µM
Plasma [38]
  Cp(f): 1.07 µM
Caco-2 [39]
  Papp: 44.1 ×10⁻⁶ cm/s
Plasma [40]
  Cp(f): 0.23 µM
[41]
  Activity: 80%
Plasma [42]
  AUC: 103.094 µg·h/mL
Brain [43]
  Tmax: 15 min
Brain [44]
  Drug uptake: 0.32 µmol/kg
Brain [45]
  Drug uptake: 1.23 µmol/kg
